This is an account of results in ChEMBL document CHEMBL1139903, “Formation of an enolate intermediate is required for the reaction catalyzed by 3-hydroxyacyl-CoA dehydrogenase” (Bioorg Med Chem Lett, 2007).

The species entered for data set [1] is Rattus norvegicus. The experiment in a line: Activity of rat 3-hydroxyacyl-CoA dehydrogenase N208A mutant. The method in brief:
(§1)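 Rat liver HAD enzymes (wild-type, Asn208Ala, Ser137Ala) were incubated with 3-hydroxyacyl-CoA substrates or fluorinated analogs and NAD⁺ cofactor, so the forward reaction oxidizes the 3-hydroxyl to a keto group while NAD⁺ is reduced to NADH. Kinetic studies derived parameters including Vmax.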

Data set [2] is filed under the species Rattus norvegicus. The experiment in a line: Activity of rat 3-hydroxyacyl-CoA dehydrogenase S137A mutant. The method in brief:
as §1

Substrate in data set [3]: CCC/C=C/C(O)CC(=O)SCCNC(=O)CCNC(=O)[C@H](O)C(C)(C)COP(=O)(O)OP(=O)(O)OC[C@H]1O[C@@H](n2cnc3c(N)ncnc32)[C@H](O)[C@@H]1OP(=O)(O)O
The experiment in a line: (§2) Activity of rat 3-hydroxyacyl-CoA dehydrogenase. The method in brief:
as §1

Substrate in data set [4]: CCCCCC(O)CC(=O)SCCNC(=O)CCNC(=O)[C@H](O)C(C)(C)COP(=O)(O)OP(=O)(O)OC[C@H]1O[C@@H](n2cnc3c(N)ncnc32)[C@H](O)[C@@H]1OP(=O)(O)O
The description is as §2. The method in brief: as §1

Substrate in data set [5]: CCCCCC(O)C(F)C(=O)SCCNC(=O)CCNC(=O)[C@H](O)C(C)(C)COP(=O)(O)OP(=O)(O)OC[C@H]1O[C@@H](n2cnc3c(N)ncnc32)[C@H](O)[C@@H]1OP(=O)(O)O
Described as §2. The method in brief:
as §1

Substrate in data set [6]: CCC/C=C/C(O)C(F)C(=O)SCCNC(=O)CCNC(=O)[C@H](O)C(C)(C)COP(=O)(O)OP(=O)(O)OC[C@H]1O[C@@H](n2cnc3c(N)ncnc32)[C@H](O)[C@@H]1OP(=O)(O)O
Described as §2. The method in brief: as §1

The Km is the substrate concentration at which the rate is half of its maximum. In general, Vmax refers to the top rate of the reaction or transport when substrate is in excess. For `CCCCCC(O)CC(=O)SCCNC(=O)CCNC(=O)[C@H](O)C(C)(C)COP(=O)(O)OP(=O)(O)OC[C@H]1O[C@@H](n2cnc3c(N)ncnc32)[C@H](O)[C@@H]1OP(=O)(O)O` (some centres not stated), in data set [1], the Km was found to be 46.8 µM and the Vmax worked out at 0.28 µmol/min/mg.
Take `CCC/C=C/C(O)C(F)C(=O)SCCNC(=O)CCNC(=O)[C@H](O)C(C)(C)COP(=O)(O)OP(=O)(O)OC[C@H]1O[C@@H](n2cnc3c(N)ncnc32)[C@H](O)[C@@H]1OP(=O)(O)O` (some centres not stated): the figures for the Km in data set [2] and in data set [1] were 55.7 µM and 44.9 µM, respectively. The Vmax in data set [2] was found to be 0.17 µmol/min/mg; in data set [1], 0.1 µmol/min/mg.
With `CCC/C=C/C(O)CC(=O)SCCNC(=O)CCNC(=O)[C@H](O)C(C)(C)COP(=O)(O)OP(=O)(O)OC[C@H]1O[C@@H](n2cnc3c(N)ncnc32)[C@H](O)[C@@H]1OP(=O)(O)O` (some centres not stated), the values for the Km in data set [2] and in data set [1] were 53.2 µM and 49.6 µM, respectively. For the same molecule, the Vmax in data set [2] amounted to 0.46 µmol/min/mg; in data set [1], 1.08 µmol/min/mg.

B1: Peroxisomal multifunctional enzyme type 2 (Rattus norvegicus), P97852 (protein)
chain: MASPLRFDGRVVLVTGAGGGLGRAYALAFAERGALVVVNDLGGDFKGVGKGSSAADKVVEEIRRRGGKAVANYDSVEAGEKLVKTALDTFGRIDVVVNNAGILRDRSFSRISDEDWDIIQRVHLRGSFQVTRAAWDHMKKQNYGRIIMTASASGIYGNFGQANYSAAKLGLLGLANTLVIEGRKNNIHCNTIAPNAGSRMTETVMPEDLVEALKPEYVAPLVLWLCHESCEENGGLFEVGAGWIGKLRWERTLGAIVRKRNQPMTPEAVRDNWVKICDFSNASKPKSIQESTGGIIEVLHKIDSEGISQNHTGQVASADASGFAGVVGHKLPSFSSSYTELQCIMYALGVGASVKNPKDLKFVYEGSADFSCLPTFGVIVAQKSLMSGGLAEVPGLSINFAKVLHGEQYLELYKPLPRSGELKCEAVIADILDKGSGIVIVMDVYSYSGKELICYNQFSVFVVGSGGFGGKRTSEKLKAAVAVPSRPPDAVLRDTTSLNQAALYRLSGDSNPLHIDPSFASIAGFEKPILHGLCTFGFSARHVLQQFADNDVSRFKAIKVRFAKPVYPGQTLQTEMWKEGNRIHFQTKVQETGDIVISNAYVDLVPTSGVSAQTPSEGGALQSALVFGEIGRRLKDVGREVVKKVNAVFEWHITKNGNVAAKWTIDLKNGSGEVYQGPAKGSADTTITISDEDFMEVVLGKLNPQNAFFSGRLKARGNIMLSQKLQMILKDYAKL
As for B1, the Michaelis constant (Km) is 20 µM in data set [3], 34.6 µM in data set [4], 69.3 µM in data set [5] and 46.8 µM in data set [6]. Also, the Vmax in data set [3] stood at 21.8 µmol/min/mg; in data set [4] it was 10.5 µmol/min/mg; in data set [6], 11.7 µmol/min/mg.
